Results from the RNAGym collection of RNA variant scans (doi:10.1126/science.aae0568).
Fewer inactive variants are shown than the library holds.

B1: tRNA (parent)
chain: GUUCCGUUGGCGUAAUGGUAACGCGUCUCCCUCCUAAGGAGAAGACUGCGGGUUCGAGUCCCGUACGGAACG

Variants of: B1
Test: yeast fitness relative to wild type (ratio to wild type); higher = fitter; tRNA-Arg(CCU), competitive growth, 37 C, YPD
Outline: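 Variants of the tRNA-Arg(CCU) gene were chemically synthesised with a 3% per-site mutation rate across 69 sites and placed at the native genomic locus in Saccharomyces cerevisiae. Six parallel replicates of the pooled strains were competed in YPD at 37°C for 24 hours, and gene amplicons from the start and end populations were read by 100-nucleotide paired-end sequencing. Darwinian fitness relative to wild type was derived from changes in genotype frequencies. Genotypes required ≥ 100 starting reads, and estimates < 0.5 were set to 0.5.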

Variant | yeast fitness
GUUCCGUUGGCGUGAUGGUAACGUGUCUCCCUCCUAAGGAGAAGACUGCGAGUUCGAGUCCCGUACGGAACG [A14G C24U G51A] | ≤ 0.5
GUUCCGUUGGCGUGAUGGUAACGCGUCUCGCUCCUCAGGAGAAGACUGCGGGUUCGAGUCCCGUACGGUACG [A14G C30G A36C A69U] | ≤ 0.5
GUUCCGUUGGCGUGAUGGUAACGCGUCUCCGUCCUAUGGAGAAGACUGCGGGUUCGAGUCCCGUUCGGAACG [A14G C31G A37U A65U] | 0.529
GUUCCGUUGGCGUGAUGGUAACGCGUCUCUCUCCUAAGGAGGAGACUGCGGGUUCGUGUCCCGUACGGAACG [A14G C30U A42G A57U] | ≤ 0.5
GUUCCGUUGGCGUGAUGGUAACGCGUGUCCAUGCUAAGGAGAAGACUGUGGGUUCGACUCCCGUACGGAACG [A14G C27G C31A C33G C49U G58C] | ≤ 0.5
GUUCCGUUGGCGUGAUGGUAACGCGUCUCGCUCCUAAGGAGUAGGCUGCGGGUUCGAGUCCCGUACGGUACG [A14G C30G A42U A45G A69U] | ≤ 0.5
GUUCCGUUGGCGUGAUGGUAACGCGUCUCCUUCCUAAGGAGAAGACUGCGGGUUAGAGUCCCGUACGGAGCG [A14G C31U C55A A70G] | ≤ 0.5
GUUCCGUUGGCGUGAUGGUAACGGAUCUCCCUCCUAAGGAGAGGACUGAGGGUUCGAGUCCCGUACGGAACG [A14G C24G G25A A43G C49A] | ≤ 0.5
GUUCCGUUGGCGUGAUGGUAACGCGUGUCCUUCCUAAGGAGAAGACUGCGGGUUCGAGUCCCGUACGGAACG [A14G C27G C31U] | 0.501
GUUCCGUUGGCGUGAUGGUAACGCGUAUCCCUCCUACGGAGAAAACUGCGGGUUCGAGUCCCGUACGGAACG [A14G C27A A37C G44A] | 0.563
GUUCCGUUGGCGUGAUGGUAACGCGUCUCCAUCCUAAGGAGAAGAUUGCGGGUUCCAGUCCCGUACGGUACG [A14G C31A C46U G56C A69U] | ≤ 0.5
GUUCCGUUGGCGUGAUGGUAACGCGUCUCACUCGUAAGGAGAAGACUGCGGGUUCGAGUCCUGUACGGAACG [A14G C30A C34G C62U] | ≤ 0.5
GUUCCGUUGGCGUGAUGGUAACGCGUCUCCGUCCUAAGGAGAAGAGUGCGGGUUCGAGUCCCGUACGGAACG [A14G C31G C46G] | 0.577
GUUCCGUUGGCGUGAUGGUAACGGCUAUCCCUCCUAAGGCGAAGACUGCGAGUUCGAGUCCCGUACGGAACG [A14G C24G G25C C27A A40C G51A] | ≤ 0.5
GUUCCGUUGGCGUGAUGGUAACGCGUCUCCGUCCUAAGGAGAAGACUGCGGGUUCGAGUCCCGUACGGCACG [A14G C31G A69C] | 0.652
GUUCCGUUGGCGUGAUGGUAACGUGUCUCCCUCCUCAGGAGAUGACUGCGGGUUCGAGUCCCGUACGGUACG [A14G C24U A36C A43U A69U] | ≤ 0.5
GUUCCGUUGGCGUGAUGGUAACGCGUCUGCCUCCUAAGGAGAAGACUGCGGGUUCGAGUCCUGUACGGAACG [A14G C29G C62U] | 0.573
GUUCCGUUGGCGUGAUGGUAACGCGUCUGCCUCCUAAGGAGAUGAUUGCGGGUUCGAGUCCCGUACGGAACG [A14G C29G A43U C46U] | ≤ 0.5
GUUCCGUUGGCGUGAUGGUAACGCGUCUCGCUCCUCAGGAGAAGACUGCGGGUUCGAGUCCCGUACGGAACG [A14G C30G A36C] | 0.525

Variant | yeast fitness
GUUCCGUUGGCGUGAUGGUAACGCGUCUCCUUCCUAAGGAGAAGACUGCGGGUUAGAGUCCCGUACGGAACG [A14G C31U C55A] | 0.552
GUUCCGUUGGCGUGAUGGUAACGCGUCUCCGUCCUAAGGAGAAGUCUGCGGGUUCGAGUCCUGUACGGAACG [A14G C31G A45U C62U] | 0.669
GUUCCGUUGGCGUGAUGGUAACGCGUCUCCCUUCUAAGGUGAAGACUGCGGGUUCGAGUCCGGUACGGAACG [A14G C33U A40U C62G] | 0.68
GUUCCGUUGGCGUGAUGGUAACGCGUGUCCCUCCUAAGGAGAAGACUGCGGGUUCGAGUCUCGUACGGAACG [A14G C27G C61U] | ≤ 0.5
GUUCCGUUGGCGUGAUGGUAACGCGUCUUCCUCCUAAGGAAAAGACUGCGGGUUCGAGUCCCAUACGGAACG [A14G C29U G41A G63A] | ≤ 0.5
GUUCCGUUGGCGUGAUGGUAACGCGUCUCACUCCUAAGGAGAAGACUGCAAGUUCGAGUCCCGUACGGGACG [A14G C30A G50A G51A A69G] | ≤ 0.5
GUUCCGUUGGCGUGAUGGUAACGCGUCUUCCUCCUAAGGAGAAGUCUGCGGGUUCGAGUCCCGUACGGAACG [A14G C29U A45U] | 0.626
GUUCCGUUGGCGUGAUGGUAACGCGUCUUCCUCCUAAGGAAAAGACUGCGGGUGCGAGUCCCGUACGGUACG [A14G C29U G41A U54G A69U] | 0.621
GUUCCGUUGGCGUGAUGGUAACGCGUCUUCUUUCUAAGGAGAAGACUGCGGGUUCGAGUCCCGUACGGAACG [A14G C29U C31U C33U] | 0.543
GUUCCGUUGGCGUGAUGGUAACGGGUCUCCCUCCUAAGGAGAAGACUGCGGGUUCGAGUCCCGUCCGGAACG [A14G C24G A65C] | ≤ 0.5
GUUCCGUUGGCGUGAUGGUAACGCGUCUCUCUCCUAAGGAGACGACUGCGGAUUCGAGUCCCGUACGGAACG [A14G C30U A43C G52A] | ≤ 0.5
GUUCCGUUGGCGUGAUGGUAACGUGUCUCCCUCCUAAGGAGAAGACUGCGGGUUCGAGUCCCGUACCGAACG [A14G C24U G67C] | 0.54
GUUCCGUUGGCGUGAUGGUAACGCGUCUCCGUUCUAACGAGAAGACUGCGGGUUCGACUCCCGUAGGGAACG [A14G C31G C33U G38C G58C C66G] | ≤ 0.5
GUUCCGUUGGCGUGAUGGUAACGCGUCUCCUUCCUAAGGAGAAGACUGUGGGUUCGAGUCCCGUACGGAACG [A14G C31U C49U] | 0.809
GUUCCGUUGGCGUGAUGGUAACGCGUCUCCUUCCUAAGGAGAAGACUGAGGGUUCGAGUCCCGUACGGAACG [A14G C31U C49A] | ≤ 0.5
GUUCCGUUGGCGUGAUGGUAACGUGGCUCCCUCCUAAGGAGAAGACUGCGGGUUCGAGUCCCGUACGGAACG [A14G C24U U26G] | ≤ 0.5
GUUCCGUUGGCGUGAUGGUAACGCGUCUUCCUCCUAAGGAGAAGACUGCGGGUUCGAGUCCCGUGCGGAACG [A14G C29U A65G] | 0.555
GUUCCGUUGGCGUGAUGGUAACGCGUUUCCCUUCCAAGGAGAAGACUGCGGGUUCGAGUCCCGUACGGAACG [A14G C27U C33U U35C] | ≤ 0.5
